Screening results as filed in PubChem BioAssay.
Autophagy mod: autophagy modulators in MEF cells, primary screen, imaging, high-content, MEF GFP-LC3 | MEF GFP-LC3 puncta imaging; test concentration mostly 10 µM | calls only at 10 µM (by protocol) | actives 0.98% (n = 190,000);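 active = percentage of spot-positive cells more than 3 SD above its plate mean, without a fluorescence outlier flag or 80% toxicity; inconclusive = no clear call, values can overlap the other calls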;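 also: spot-positive cell cutoff set from DMSO-treated cells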
WT yeast gro inh: growth inhibition of WT strain, primary screen, mitochondrial fusion inhibitor project, WT and mutant strains, chemical genetic. mitochondrial fusion phenotypic screen. actives 2.1% (n = 190,000). inhibition, % at 10 µM; in the data active = inhibition above about 58%; tested in S. cerevisiae
KCC2 mod: KCC2 cotransporter modulators, thallium flux, primary screen, cell-based, HEK293 KCC2, FluoZin-2 fluorescence, MLSMR. B-score of Tl+ flux slope (higher = more flux/activation; lower = inhibition) at 10 µM. actives 2.2% (n = 190,000). KCC2 cells, thallium flux FluoZin-2 fluorescence;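 active = thallium flux slope and its plate-corrected score both differing from the plate sample mean at a set confidence after two filtering rounds, in either direction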;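 also: slope of fluorescence scaled to starting intensity during 10 to 20 s after thallium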
Rad51 HR inh: human RAD51 strand exchange inhibitors, primary screen, biochemical, fluorescence; AID 1385, 2008; inhibition, % at 10 µM; actives 0.085% (n = 200,000); DNA repair protein RAD51 homolog 1 (Homo sapiens), Q06609; hRad51 DNA strand exchange, fluorescence dequenching;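 active = inhibition above 40% at the single screening dose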;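 also: 0% = DMSO control wells and 100% = blanks with heterologous ssDNA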
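Material: Human Rad51 nucleoprotein filaments preassembled on unlabelled ssDNA | Also added: Labelled 47-mer dsDNA for strand exchange | Dosing: Single dose, 10 µM final compound | Schedule: 30-min compound preincubation and 15-min exchange, both room temperature | Technique: Fluorescence dequenching at 485/520 nm | Measure: Percent inhibition relative to plate controls and blanks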
SKKanGAS inh: S. pyogenes SKKanGAS growth inhibitors in kanamycin, primary screen, streptokinase expression inhibitor project, SKKanGAS strain, BacTiter-Glo luminescence; inhibition, % at 7.5 µM; actives 1.3% (n = 300,000); 6 h;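 active = mean replicate score, as percent of positive control median, at least 50; inconclusive = mean below 50 but one replicate at or above 50; inactive = mean and every replicate below 50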;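 also: strain carries kanamycin resistance gene driven by streptokinase promoter and grows in 40 µg/ml kanamycin; loss of luminescence reflects streptokinase promoter inhibition or plain growth inhibition; 0% = median of DMSO wells and 100% = positive control at its reference dose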
Insulin prom up: insulin promoter activators in MIN6 cells, imaging, high-content screening, mouse beta cells; MIN6 insulin promoter-GFP reporter; hits give high values; z-score at 5 µM; actives 0.3% (n = 190,000);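 active = z-score above 3 at 5 µM with at least 500 cells counted in the well; inconclusive = wells under 500 cells, flagged as cytotoxic or low count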
Starred values were filed as active, the others as inactive; i = inactive; ? = inconclusive; / = no result shown; + = active, no number. Rows were chosen to be rich in hits. Some 4.2% of all compounds tested hit in one or more screens of this group.

SMILES	Autophagy mod	WT yeast gro inh	KCC2 mod	Rad51 HR inh	SKKanGAS inh	Insulin prom up
CC1C/C(=C/c2ccncc2)C(=O)/C(=C/c2ccncc2)C1 (stereo not drawn)	i	77*	-1.2	-9	0	?
CC1CCCN(c2nc3nonc3nc2N2CCCC(C)C2)C1 (stereo not drawn)	i	2	-1.2	-3	-8	-0.83
OCC1(CCOc2ccccc2)CCN(CC2=Cc3cc(Cl)ccc3OC2)CC1	i	90*	0.48	-3	6	-0.4
CCOC(=O)C1=C(C)N=c2s/c(=C\c3ccc(O)c([N+](=O)[O-])c3)c(=O)n2C1c1ccccc1OC (stereo not drawn)	/	/	/	/	58*	/
CCN(CC(=O)NCc1ccc(Cl)cc1)C(=O)COc1ccc(Cl)cc1Br	/	/	/	/	1	/
O=C(Nc1nc2ccccc2[nH]1)c1cccc(Cl)c1	/	/	/	/	64*	/
CCCCc1ccc(NC(=S)NCc2ccc(OC)cc2)cc1	i	72*	0.18	-13	-11	-0.27
c1ccc2c(c1)CCc1ccccc1C2=C1CCNCC1	/	/	/	/	-5	/
Cc1ccc(NCC(=O)c2ccccc2)cc1Cl	i	-1	/	-1	7	-0.02
COc1ccc(S(=O)(=O)N2CCN(C(=O)c3ccco3)CC2)c(C)c1C	/	/	/	/	3	/
Cc1nc2cc(N3CCN(C)CC3)c(NC(=O)Cc3ccccc3)cc2c(=O)n1Cc1ccccc1	i	-4	-0.51	1	5	-1.8
COC(=O)CN1C(=S)N(c2ccc(OC)cc2)C(=O)/C1=C/c1ccc(OC)cc1	i	7	0.18	5	-9	0.57
Cc1cc(C)c2nc(SCC(=O)N3CC(=O)Nc4ccccc43)c(C#N)cc2c1	+	-17	2.4	/	24	/
Cc1ccc(-n2ccc(=O)c(C(=O)Nc3ccc(S(=O)(=O)Nc4onc(C)c4C)cc3)n2)cc1	/	/	/	/	31	/
CCC1=Nc2cc(C(=O)NCCCOC)ccc2Sc2ccccc21	+	4	-0.56	1	6	-0.94
CC(C)Cc1nc(N2CCN(C(=O)c3ccccc3)CC2)c(C#N)c2c1CCC2	i	73*	0.04	2	7	0.48
O=C(CCn1cnc(-c2ccccc2)c1-c1ccccc1)N/N=C/c1ccccc1O	i	-11	-0.88	10	76*	0.06
CCc1ccc(S(=O)(=O)Nc2ccc(O)c3c(=O)cc(-c4ccccc4Cl)oc23)cc1	/	/	1.2	3	40	-0.56
COc1ccc(C2C(C(=O)N3CCOCC3)CCC(=O)N2c2ccc(OC)cc2)cc1 (stereo not drawn)	i	-9	0.57	2	1	3.7*
COc1ccc(Nc2nc(-c3cc4cccc(OC)c4oc3=O)cs2)cc1	i	19	-0.1	21	10	0.41
Cc1cc(NC(=O)Nc2ccccc2F)ccc1Br	i	19	-0.041	/	2	-0.17
O=C(Nc1ccccc1C(=O)N1CCCC1)c1ncoc1-c1cccc(Cl)c1	/	/	/	/	2	/
CCNC(=S)N1CCC(n2cnc3ccccc32)CC1	i	-7	/	28	23	-0.22
CCOc1ccc2ccccc2c1/C=N/NC(=O)CNC(=O)c1ccccc1F	/	/	/	/	-3	/
Cc1cc(C)c2c(c1)/C(=c1/sc3n(c1=O)CN(c1ccccc1)CN=3)C(=O)N2	/	/	-0.31	6	-7	/
SMILES	Autophagy mod	WT yeast gro inh	KCC2 mod	Rad51 HR inh	SKKanGAS inh	Insulin prom up
Cc1ccc(NC(=S)N(CCCN2CCOCC2)Cc2ccco2)cc1C	i	12	-0.0024	27	/	-0.75
Cn1c(SCC(=O)N2CCOCC2)nc2c(c1=O)SCC2	/	/	/	/	1	/
COc1ccc(C2CC(c3cccs3)=NN2C(=O)CSc2nc3c(cnn3-c3ccccc3)c(=O)[nH]2)cc1 (stereo not drawn)	i	-11	-1.1	-2	64*	0.3
Cc1ccc(S(=O)(=O)N2CCCC2C(=O)N(C)Cc2cccs2)cc1 (stereo not drawn)	i	-8	-1.9	-2	-7	4.2*
COc1ccccc1N1CCN(Cc2cc(Br)c(O)c3ncccc23)CC1	i	7	7.2*	-4	82*	-0.6
O=C(O)Cn1c(CC(=O)N2CCCC2)nc2ccccc21	i	63*	0.22	-6	-5	-0.42
O=C1CCCN1CC(O)CS(=O)(=O)Cc1ccc(Cl)c(Cl)c1 (stereo not drawn)	/	/	/	/	-2	/
N/C(Cc1ccc(Cl)cc1)=N\OC(=O)c1ccc2ccccc2c1	i	-27	-0.006	-5	-4	0.48
CCOC(=O)C1CCN(c2c(C(=O)c3ccccc3)cnc3ccc(Cl)cc23)CC1	i	75*	0.0051	-4	8	/
O=C(Nc1oc2ccccc2c(=O)c1-c1ccc(Cl)cc1)c1ccco1	/	/	/	/	15	/
Cn1c(=O)c(C(=O)COC(=O)c2cc(C(F)(F)F)nc3ccccc23)c(N)n(Cc2ccccc2)c1=O	i	35	-0.22	/	30	-1.2
CCC(Sc1nc2cc3c(cc2c(=O)n1Cc1ccco1)OCO3)C(=O)Nc1cccc(OC)c1 (stereo not drawn)	+	-9	0.054	8	16	0.13
CC12CCC(C/C1=N\N=C1\NC(=O)/C(=C\c3cccc(Br)c3)S1)C2(C)C (stereo not drawn)	i	20	0.12	4	104*	-0.08
C=CCc1cccc(/C=N/NC(=O)CCCNc2ccc(C)cc2)c1O	i	23	-0.098	-5	16	-0.07
O=C(CC1SC2=NCCN2C1=O)Nc1ccc(Cl)cc1 (stereo not drawn)	+	9	0.68	1	5	-0.88
CN1CCc2c(sc(NC(=O)c3cc4cc([N+](=O)[O-])ccc4s3)c2C(N)=O)C1	+	25	0.094	-6	11	?
Cc1ccc(N2C(=N)/C(=C3/Nc4ccccc4S3)C(c3ccccc3)C2=O)cc1 (stereo not drawn)	+	83*	-0.38	-29	/	-0.44
C/C(N)=C(/C#N)C(=O)CSc1nnnn1-c1ccc(C)cc1	i	5	0.31	2	-4	0.45
CCOc1ccc(S(=O)(=O)N(CC)CC)cc1NC(=O)CSCc1c(C)noc1C	/	/	/	/	13	/
O=c1ccc2cc(S(=O)(=O)NCc3ccccc3)ccc2[nH]1	/	/	/	/	-4	/
CC(C)(C)c1ccc(-c2n[nH]c(=S)n2Cc2ccccc2)cc1	/	/	/	/	4	/
CCCCCc1ccc(CC(=O)N2CCOCC2)cc1	/	/	/	/	-2	/
COC(=O)c1ccc(NC(=S)NN2CCCCC2c2cccnc2)cc1 (stereo not drawn)	/	/	-0.9	19	-4	0.26
CC1CCN(CCCNC(=O)c2ccc(CSCc3cccc(Cl)c3)o2)CC1	+	-1	0.64	5	11	-0.74
CCN(CC)S(=O)(=O)c1cccc(NC(=O)C2SC(=Nc3ccc(C)cc3C)C(C(=O)NCC3CCCO3)=C2N)c1 (stereo not drawn)	i	3	-0.12	-3	22	0.15
